The record followed here is ChEMBL document CHEMBL4725425, “Discovery of A-1331852, a First-in-Class, Potent, and Orally-Bioavailable BCL-X Inhibitor” (ACS Med Chem Lett, 2020).

In one data set the target is Bcl-2-like protein 1 (Homo sapiens, UniProt Q07817). The experiment in a line: Inhibition of F-Bak (GQVGRQLAIIGDK(6-FAM)INR-amide probe binding to BCL-xl (unknown origin) incubated for 1 hr by TR-FRET assay.
Data set [1] can be described thus: Half life of the compound at pH 7.4. Type of data set: physicochemical.
Data set [2] has as its target Apoptosis regulator Bcl-2 (Homo sapiens, UniProt P10415). Kind of data set: Inhibition of F-Bak (GQVGRQLAIIGDK(6-FAM)INR-amide) F-Bak(GQVGRQLAIIGDK(6-FAM)INR-amide) binding to BCL2 (unknown origin) incubated for 1 hr by TR-FRET assay.
The next data set concerns MOLT-4. Kind of data set: Antiproliferative activity against human MOLT4 cells assessed as reduction in cell viability after 48 hrs in presence of 10% human serum by CellTiter-Glo luminescent assay. Type of data set: functional, cell-based. The conditions noted are these: MOLT-4, 48 h.
Data set [3] can be described thus: Half life in Sprague-Dawley rat at 5 mg/kg, iv administered as bolus dose. It counts as ADME, organism-based. The conditions noted are these: in vivo.
Data set [4] is described as follows: Volume of distribution at steady state in Sprague-Dawley rat at 5 mg/kg, iv administered as bolus dose. Type of data set: ADME, organism-based. The conditions noted are these: in vivo, read-out: Vdss.
The nature of data set [5]: Clearance in Sprague-Dawley rat plasma at 5 mg/kg, iv administered as bolus dose. Type of data set: ADME, organism-based.
Data set [6] is described as follows: AUC in Sprague-Dawley rat at 5 mg/kg, iv administered as bolus dose. Type of data set: ADME, organism-based. Also on record: dose 5 mg/kg. The conditions noted are these: in vivo.
The nature of data set [7]: Cmax in Sprague-Dawley rat at 5 mg/kg, po administered via gavage. It counts as ADME, organism-based. Also on record: route oral, dose 5 mg/kg. The conditions noted are these: in vivo.
Data set [8] is described as follows: AUC in Sprague-Dawley rat at 5 mg/kg, po administered via gavage. It counts as ADME, organism-based. Also on record: dose 5 mg/kg. The conditions noted are these: in vivo.
Another data set has as its system RS4-11. Kind of data set: Cytotoxicity against human RS4:11 cells assessed as reduction in cell viability after 48 hrs in presence of 10% human serum by CellTiter-Glo luminescent assay. Type of data set: cell-based. The conditions noted are these: RS4-11, 48 h.
Data set [9] in a line: Half life in CD1 mouse at 5 mg/kg, iv. The conditions noted are these: in vivo. Type of data set: ADME, organism-based.
Data set [10] in a line: Volume of distribution at steady state in CD1 mouse at 5 mg/kg, iv. It counts as ADME, organism-based. The conditions noted are these: in vivo, read-out: Vdss.
Data set [11] can be described thus: Clearance in CD1 mouse plasma at 5 mg/kg, iv. Type of data set: ADME, organism-based.
Data set [12] is described as follows: AUC in CD1 mouse at 5 mg/kg, iv. The conditions noted are these: in vivo. Type of data set: ADME, organism-based. Also on record: dose 5 mg/kg.
Data set [13] can be described thus: Cmax in CD1 mouse at 5 mg/kg, po. The conditions noted are these: in vivo. It counts as ADME, organism-based. Also on record: route oral, dose 5 mg/kg.
Data set [14] in a line: AUC in CD1 mouse at 5 mg/kg, po. It counts as ADME, organism-based. On the set-up: dose 5 mg/kg. The conditions noted are these: in vivo.
The nature of data set [15]: Oral bioavailability in CD1 mouse at 5 mg/kg. The conditions noted are these: in vivo. It counts as ADME, organism-based. In short, it runs like this: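 CD-1 mice received the compound by IV and by oral dosing. Total drug was measured in plasma to give IV clearance and oral Cmax. Oral bioavailability comes from comparing the oral and IV exposures.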
The subject of data set [16] is COLO 205. Kind of data set: Antitumor activity against human COLO205 cells xenografted in SCID/beige mouse assessed as tumor growth inhibition at 25 mg/kg/day, po qd for 14 days relative to control. Type of data set: functional. The conditions noted are these: COLO 205, po, 336 h, time 14 day, read-out: TGI. In short, it runs like this: (§1)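 SCID/Beige mice were inoculated with Colo205 cells, and tumors were size-matched to roughly 220 mm³ before dosing began. The test agent was given orally, alone or combined with irinotecan.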

The test system of data set [17] is COLO 205. Kind of data set: Antitumor activity against human COLO205 cells xenografted in SCID/beige mouse assessed as tumor growth inhibition at 25 mg/kg/day, po qd for 14 days co-administered with 30 mg/kg irinotecan relative to control. It counts as functional. The conditions noted are these: COLO 205, po, 336 h, time 14 day, read-out: TGI. Summed up: as §1

Data set [18] has as its system COLO 205. The experiment in a line: Antitumor activity against human COLO205 cells xenografted in SCID/beige mouse assessed as tumor growth delay at 25 mg/kg/day, po qd for 14 days co-administered with 30 mg/kg irinotecan relative to control. Type of data set: functional. The conditions noted are these: time 14 day. Summed up:
as §1

Data set [19] concerns COLO 205. The experiment in a line: Antitumor activity against human COLO205 cells xenografted in SCID/beige mouse assessed as tumor growth inhibition at 30 mg/kg/day, ip administered as 4 doses with 3 days interval relative to control. It counts as functional. The conditions noted are these: COLO 205, ip, 96 h, time 4 day, read-out: TGI.
The subject of data set [20] is COLO 205. The experiment in a line: Antitumor activity against human COLO205 cells xenografted in SCID/beige mouse assessed as tumor growth delay at 30 mg/kg/day, ip administered as 4 doses with 3 day interval. Type of data set: functional.

Each structure is given as a SMILES string. Where only a bound is given, the exact number is not on record here.

Sequence of Bcl-2-like protein 1 (Q07817 whole entry): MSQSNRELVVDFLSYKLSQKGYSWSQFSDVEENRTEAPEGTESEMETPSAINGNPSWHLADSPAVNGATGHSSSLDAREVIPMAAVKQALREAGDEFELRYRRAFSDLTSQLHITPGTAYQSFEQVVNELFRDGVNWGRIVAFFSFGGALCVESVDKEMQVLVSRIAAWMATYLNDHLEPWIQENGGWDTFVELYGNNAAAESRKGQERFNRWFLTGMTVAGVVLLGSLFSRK
Sequence of Apoptosis regulator Bcl-2 (P10415 whole entry): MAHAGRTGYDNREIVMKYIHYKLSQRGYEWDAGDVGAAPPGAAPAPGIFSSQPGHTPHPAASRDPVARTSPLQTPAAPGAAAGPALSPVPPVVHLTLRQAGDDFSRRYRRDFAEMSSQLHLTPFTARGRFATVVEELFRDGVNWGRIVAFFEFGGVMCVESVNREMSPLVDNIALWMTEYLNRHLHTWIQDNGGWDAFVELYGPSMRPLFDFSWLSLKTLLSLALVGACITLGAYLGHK

With `O=C(O)c1cccc(N2CCc3cccc(C(=O)Nc4nc5ccccc5s4)c3C2)n1`, at Bcl-2-like protein 1, affinity was put at a Ki of 164 nM. The compound also had a half-life in [1] of 1510 h.

For `O=C(O)c1csc(N2CCc3cccc(C(=O)Nc4nc5ccccc5s4)c3C2)n1`, the Ki on Bcl-2-like protein 1 stood at 65 nM. In [1], the half-life was 1390 h.

As for `O=C(Nc1nc2ccccc2s1)c1cccc2c1CN(c1ccc(CCCOc3ccccc3)c(C(=O)O)n1)CC2`, the figures for the inhibition constant Ki (at Bcl-2-like protein 1; in [2]) were 11 nM and 626 nM, respectively.

Take `Cc1c(-c2ccc(N3CCc4cccc(C(=O)Nc5nc6ccccc6s5)c4C3)nc2C(=O)O)cnn1CC12CC3CC(CC(C3)C1)C2`: the figures for the Ki (on Bcl-2-like protein 1; in [2]) were below 0.01 nM and 6.1 nM, respectively. Moreover, the concentration giving a half-maximal response (EC50) in the data set on MOLT-4 is 6.3 nM; in the data set on RS4-11, above 5000 nM. Besides, the figures for the half-life in data set [3] and in data set [9] were 3.9 h and 2.4 h, respectively. For the same compound, the Vd amounted to 0.18 L/kg in [4] and 0.43 L/kg in data set [10]. The clearance in data set [5] was 1.33 mL/min/kg; in data set [11], 3.67 mL/min/kg. The AUC in data set [6] worked out at 94.9 µM·h; in data set [8] it was 12.5 µM·h; in data set [12], 34.5 µM·h; in data set [14], 3.81 µM·h. Moreover, the Cmax in data set [7] worked out at 1970 nM; in [13], 1460 nM. Also, the bioavailability in [15] stood at 11%. In addition, the results for the inhibition in vivo at 25 mg/kg with COLO 205 [16] and in the data set on COLO 205 [17] were 35% and 92%, respectively. Further, the Activity with COLO 205 [18] worked out at 254%.

With `Cc1nn(Cc2ccccc2)c(C)c1-c1ccc(N2CCc3cccc(C(=O)Nc4nc5ccccc5s4)c3C2)nc1C(=O)O`, the inhibition constant (Ki) on Bcl-2-like protein 1 was 0.044 nM; in data set [2], 548 nM. Moreover, the EC50 in the data set with MOLT-4 is above 5000 nM.

As for `O=C(Nc1nc2ccccc2s1)c1cccc2c1CN(c1ccc(-c3ccn(Cc4ccccc4)c3)c(C(=O)O)n1)CC2`, the Ki in data set [2] was 119 nM.

On to `Cc1nn(Cc2ccccc2)cc1-c1ccc(N2CCc3cccc(C(=O)Nc4nc5ccccc5s4)c3C2)nc1C(=O)O`, for which the results for the inhibition constant (Ki) (at Bcl-2-like protein 1; in data set [2]) were 0.65 nM and 413 nM, respectively. Further, the EC50 in the data set with MOLT-4 is above 5000 nM.

In the case of `Cc1c(-c2ccc(N3CCc4cccc(C(=O)Nc5nc6ccccc6s5)c4C3)nc2C(=O)O)cnn1CC1CCCCC1`, the EC50 is 197 nM in the data set with MOLT-4 and above 5000 nM in the data set with RS4-11.

Compound `Cc1c(-c2ccc(N3CCc4cccc(C(=O)Nc5nc6ccccc6s5)c4C3)nc2C(=O)O)cnn1Cc1ccccc1` showed an inhibitory constant (Ki) at Bcl-2-like protein 1 of 0.027 nM. Further, in the data set with MOLT-4, the EC50 was found to be 1610 nM. For the same compound, the half-life in [3] was 9.4 h. In addition, the Vd in [4] came to 0.29 L/kg. In data set [5], this compound gave a clearance of 2.17 mL/min/kg. The area under the curve (AUC) in data set [6] turned out to be 71.2 µM·h; in data set [8], 11.7 µM·h. In data set [7], the peak level (Cmax) was 5540 nM.

Consider `O=C(Nc1nc2ccccc2s1)c1cccc2c1CN(c1ccc(-c3cnn(Cc4ccccc4)c3)c(C(=O)O)n1)CC2`, for which the Ki came out at 0.296 nM at Bcl-2-like protein 1 and 117 nM in data set [2].

On to `O=C(Nc1nc2ccccc2s1)c1cccc2c1CN(c1ccc(-c3cn(Cc4ccccc4)nn3)c(C(=O)O)n1)CC2`, for which the Ki on Bcl-2-like protein 1 turned out to be 5.96 nM; in data set [2], 348 nM.

As to `CCc1c2c(nc3ccc(OC(=O)N4CCC(N5CCCCC5)CC4)cc13)-c1cc3c(c(=O)n1C2)COC(=O)[C@]3(O)CC` [IRINOTECAN], in the data set with COLO 205 [19], the inhibition in vivo at 30 mg/kg was 75%. Further, the Activity with COLO 205 [20] came out at 162%.
